The source made the active and inactive calls. The calls are words filed in the database; no cut-off is given here.
What follows are molecules tested on HeLa (assay: Cytotoxicity against human HeLa cells after 4 days by ELISA reader assay). Conditions: 96 h.
Assay type: functional, cell-based
Method in brief: (§1)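 Cells grown per supplier, seeded at 2–4 × 10⁴ per well, left overnight in medium with 10% FBS at 37 °C under 5% CO₂, then exposed to compounds. WST (cell counting kit-8) reagent added for a further 4 h, absorbance read at 450 nm. IC50 from four-parameter logistic fit; mean ± S.D. of three experiments, each in triplicate.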

| SMILES | IC50 |
| --- | --- |
| Cc1cccc(-c2cc(-c3ccoc3)cc(-c3ccc(Cl)s3)n2)c1 | 23.6 µM |
| COc1cc([C@@H]2c3cc4c(cc3[C@@H](O[C@@H]3O[C@@H]5CO[C@@H](C)O[C@H]5[C@H](O)[C@H]3O)[C@H]3COC(=O)[C@H]23)OCO4)cc(OC)c1O [ETOPOSIDE] | 1.29 µM |
| Cc1ccsc1-c1cc(-c2ccco2)cc(-c2ccc(Cl)cc2)n1 | 24.5 µM |
| Clc1ccc(-c2cc(-c3ccoc3)cc(-c3ccccn3)n2)s1 | 21.6 µM |
| Clc1cccc(-c2cc(-c3ccoc3)cc(-c3ccc(Cl)s3)n2)c1 | 23.7 µM |
| Cc1ccccc1-c1cc(-c2ccoc2)cc(-c2ccc(Cl)s2)n1 | 19 µM |

The molecules below were run against DNA topoisomerase 2-alpha (Homo sapiens) (UniProt P11388) (assay: Inhibition of human DNA topoisomerase 2alpha-mediated relaxation of supercoiled pBR322 DNA at 100 uM after 30 mins by agarose gel electrophoresis). Conditions: not given.
Method in brief: (§2)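 Human topo IIα (1 unit) with 200 ng supercoiled pBR322, 30 min at 30 °C in 10 mM Tris–HCl pH 7.9, 50 mM NaCl, 50 mM KCl, 5 mM MgCl2, 1 mM EDTA, 1 mM ATP plus BSA. Products run on 1% agarose in TAE at 25 V for 4 h, ethidium-stained, supercoiled DNA quantified under UV.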

Chain of DNA topoisomerase 2-alpha (Homo sapiens) (P11388 whole entry): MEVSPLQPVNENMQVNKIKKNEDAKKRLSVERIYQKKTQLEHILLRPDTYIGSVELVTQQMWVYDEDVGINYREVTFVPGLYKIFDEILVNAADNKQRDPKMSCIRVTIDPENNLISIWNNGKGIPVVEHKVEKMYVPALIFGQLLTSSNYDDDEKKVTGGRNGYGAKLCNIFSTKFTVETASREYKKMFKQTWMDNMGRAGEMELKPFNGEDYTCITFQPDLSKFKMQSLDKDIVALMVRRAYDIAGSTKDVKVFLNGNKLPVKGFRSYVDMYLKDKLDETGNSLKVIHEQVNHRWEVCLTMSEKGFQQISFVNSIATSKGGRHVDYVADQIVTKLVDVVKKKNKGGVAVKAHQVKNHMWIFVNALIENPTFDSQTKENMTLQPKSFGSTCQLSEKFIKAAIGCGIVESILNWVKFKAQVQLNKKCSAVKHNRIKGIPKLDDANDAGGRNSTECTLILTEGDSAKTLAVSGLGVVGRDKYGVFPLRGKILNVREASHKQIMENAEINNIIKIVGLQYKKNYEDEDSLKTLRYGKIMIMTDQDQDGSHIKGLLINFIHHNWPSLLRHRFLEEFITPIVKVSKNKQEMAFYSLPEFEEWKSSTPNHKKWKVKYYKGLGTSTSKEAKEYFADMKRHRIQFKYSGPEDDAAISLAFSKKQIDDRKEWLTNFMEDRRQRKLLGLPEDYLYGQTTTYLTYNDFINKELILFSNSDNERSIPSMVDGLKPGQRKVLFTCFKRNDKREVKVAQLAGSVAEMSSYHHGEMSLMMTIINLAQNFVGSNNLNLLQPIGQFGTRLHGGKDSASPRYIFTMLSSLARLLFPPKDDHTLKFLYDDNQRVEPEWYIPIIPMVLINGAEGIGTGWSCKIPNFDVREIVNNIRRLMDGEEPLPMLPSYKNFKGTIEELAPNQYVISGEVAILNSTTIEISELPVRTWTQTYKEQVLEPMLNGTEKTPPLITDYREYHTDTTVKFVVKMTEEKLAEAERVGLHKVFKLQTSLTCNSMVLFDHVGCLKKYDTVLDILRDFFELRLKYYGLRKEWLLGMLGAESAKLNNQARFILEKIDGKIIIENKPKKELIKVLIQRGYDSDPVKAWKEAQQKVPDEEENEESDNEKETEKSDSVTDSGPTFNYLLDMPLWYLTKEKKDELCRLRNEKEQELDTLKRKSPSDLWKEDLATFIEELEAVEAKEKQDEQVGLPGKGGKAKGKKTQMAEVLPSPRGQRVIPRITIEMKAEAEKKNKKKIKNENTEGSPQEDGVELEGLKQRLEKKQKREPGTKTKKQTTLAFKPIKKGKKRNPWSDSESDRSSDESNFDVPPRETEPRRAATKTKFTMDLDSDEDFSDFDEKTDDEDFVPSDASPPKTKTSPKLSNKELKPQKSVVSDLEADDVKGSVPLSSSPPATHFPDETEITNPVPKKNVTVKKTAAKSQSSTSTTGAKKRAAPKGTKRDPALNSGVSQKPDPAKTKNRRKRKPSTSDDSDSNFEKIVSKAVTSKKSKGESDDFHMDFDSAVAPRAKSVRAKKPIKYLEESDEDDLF

| SMILES | inhibition |
| --- | --- |
| Cc1cccc(-c2cc(-c3ccoc3)cc(-c3ccc(Cl)s3)n2)c1 | 50.2% |
| Cc1ccsc1-c1cc(-c2ccco2)cc(-c2ccc(Cl)cc2)n1 | 56.3% |
| Clc1ccc(-c2cc(-c3ccoc3)cc(-c3ccccn3)n2)s1 | 49.6% |
| Clc1cccc(-c2cc(-c3ccoc3)cc(-c3ccc(Cl)s3)n2)c1 | 54% |
| Cc1ccccc1-c1cc(-c2ccoc2)cc(-c2ccc(Cl)s2)n1 | 60.7% |

The molecules below were run on MCF7 (assay: Cytotoxicity against human MCF7 cells after 4 days by ELISA reader assay). Conditions: MCF7, 96 h.
Assay type: functional, cell-based
Method in brief: as §1

| SMILES | IC50 |
| --- | --- |
| Cc1cccc(-c2cc(-c3ccoc3)cc(-c3ccc(Cl)s3)n2)c1 | 3.99 µM |
| COc1cc([C@@H]2c3cc4c(cc3[C@@H](O[C@@H]3O[C@@H]5CO[C@@H](C)O[C@H]5[C@H](O)[C@H]3O)[C@H]3COC(=O)[C@H]23)OCO4)cc(OC)c1O [ETOPOSIDE] | 1.89 µM |
| Cc1ccsc1-c1cc(-c2ccco2)cc(-c2ccc(Cl)cc2)n1 | 0.89 µM |
| Clc1ccc(-c2cc(-c3ccoc3)cc(-c3ccccn3)n2)s1 | 3.36 µM |
| Clc1cccc(-c2cc(-c3ccoc3)cc(-c3ccc(Cl)s3)n2)c1 | 2.92 µM |
| Cc1ccccc1-c1cc(-c2ccoc2)cc(-c2ccc(Cl)s2)n1 | 1.43 µM |

What follows are molecules tested on HCT-15 (assay: Cytotoxicity against human HCT15 cells after 4 days by ELISA reader assay). Conditions: HCT-15, 96 h.
Assay type: functional, cell-based
Method in brief: as §1

| SMILES | IC50 |
| --- | --- |
| Cc1cccc(-c2cc(-c3ccoc3)cc(-c3ccc(Cl)s3)n2)c1 | 0.88 µM |
| COc1cc([C@@H]2c3cc4c(cc3[C@@H](O[C@@H]3O[C@@H]5CO[C@@H](C)O[C@H]5[C@H](O)[C@H]3O)[C@H]3COC(=O)[C@H]23)OCO4)cc(OC)c1O [ETOPOSIDE] | 1.09 µM |
| Cc1ccsc1-c1cc(-c2ccco2)cc(-c2ccc(Cl)cc2)n1 | 0.71 µM |
| Clc1ccc(-c2cc(-c3ccoc3)cc(-c3ccccn3)n2)s1 | 1.27 µM |
| Clc1cccc(-c2cc(-c3ccoc3)cc(-c3ccc(Cl)s3)n2)c1 | 0.95 µM |
| Cc1ccccc1-c1cc(-c2ccoc2)cc(-c2ccc(Cl)s2)n1 | 0.99 µM |

Each molecule was assayed against T1, DNA topoisomerase 1 (Homo sapiens) (UniProt P11387) (assay: Inhibition of human recombinant DNA topoisomerase 1-mediated relaxation of supercoiled pBR322 DNA at 20 uM after 30 mins by agarose gel electrophoresis). Conditions: not given.
T1 sequence (whole entry): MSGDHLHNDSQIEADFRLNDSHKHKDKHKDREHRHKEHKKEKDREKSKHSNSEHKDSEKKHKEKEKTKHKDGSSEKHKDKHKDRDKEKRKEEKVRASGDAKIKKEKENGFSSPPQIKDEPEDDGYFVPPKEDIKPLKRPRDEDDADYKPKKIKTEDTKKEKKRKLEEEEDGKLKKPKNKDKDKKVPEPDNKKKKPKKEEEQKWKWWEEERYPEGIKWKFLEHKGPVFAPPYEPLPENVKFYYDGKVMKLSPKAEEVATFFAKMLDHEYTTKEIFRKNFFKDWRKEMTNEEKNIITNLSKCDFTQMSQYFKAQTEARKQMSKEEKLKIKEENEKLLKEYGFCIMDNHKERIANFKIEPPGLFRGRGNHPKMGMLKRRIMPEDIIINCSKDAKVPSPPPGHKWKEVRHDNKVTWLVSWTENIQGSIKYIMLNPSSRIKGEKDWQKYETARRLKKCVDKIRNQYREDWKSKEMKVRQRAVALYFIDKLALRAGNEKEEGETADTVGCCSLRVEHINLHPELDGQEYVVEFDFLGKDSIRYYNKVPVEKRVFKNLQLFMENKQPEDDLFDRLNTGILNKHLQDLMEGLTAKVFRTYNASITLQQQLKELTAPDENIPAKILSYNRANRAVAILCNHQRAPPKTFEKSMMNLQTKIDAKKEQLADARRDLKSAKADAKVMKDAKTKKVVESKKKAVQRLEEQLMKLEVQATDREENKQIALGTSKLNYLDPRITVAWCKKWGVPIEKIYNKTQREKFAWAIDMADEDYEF
Method in brief: (§3)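 Recombinant human topo I (0.4 units) with 100 ng supercoiled pBR322, 30 min at 37 °C in 10 mM Tris–HCl pH 7.9, 150 mM NaCl, 0.1% BSA, 1 mM spermidine, 5% glycerol. Compounds from 20 mM DMSO stock. Products run on 1% agarose in TAE, 15 V for 7 h, ethidium-stained, bands quantified under UV.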

| SMILES | inhibition |
| --- | --- |
| Cc1cccc(-c2cc(-c3ccoc3)cc(-c3ccc(Cl)s3)n2)c1 | inactive |
| Cc1ccsc1-c1cc(-c2ccco2)cc(-c2ccc(Cl)cc2)n1 | inactive |
| Clc1ccc(-c2cc(-c3ccoc3)cc(-c3ccccn3)n2)s1 | inactive |
| Clc1cccc(-c2cc(-c3ccoc3)cc(-c3ccc(Cl)s3)n2)c1 | inactive |
| Cc1ccccc1-c1cc(-c2ccoc2)cc(-c2ccc(Cl)s2)n1 | inactive |

Each molecule was assayed against T1, DNA topoisomerase 1 (Homo sapiens) (assay: Inhibition of human recombinant DNA topoisomerase 1-mediated relaxation of supercoiled pBR322 DNA at 100 uM after 30 mins by agarose gel electrophoresis). Conditions: not given.
Method in brief: as §3

| SMILES | inhibition |
| --- | --- |
| Cc1cccc(-c2cc(-c3ccoc3)cc(-c3ccc(Cl)s3)n2)c1 | 2.6% |
| Cc1ccsc1-c1cc(-c2ccco2)cc(-c2ccc(Cl)cc2)n1 | 1% |
| Clc1ccc(-c2cc(-c3ccoc3)cc(-c3ccccn3)n2)s1 | 3.1% |
| Clc1cccc(-c2cc(-c3ccoc3)cc(-c3ccc(Cl)s3)n2)c1 | 2.1% |
| Cc1ccccc1-c1cc(-c2ccoc2)cc(-c2ccc(Cl)s2)n1 | 4.6% |

Each molecule was assayed on K562 (assay: Cytotoxicity against human K562 cells after 4 days by ELISA reader assay). Conditions: K562, 96 h.
Assay type: functional, cell-based
Method in brief: as §1

| SMILES | IC50 |
| --- | --- |
| Cc1cccc(-c2cc(-c3ccoc3)cc(-c3ccc(Cl)s3)n2)c1 | 13.7 µM |
| COc1cc([C@@H]2c3cc4c(cc3[C@@H](O[C@@H]3O[C@@H]5CO[C@@H](C)O[C@H]5[C@H](O)[C@H]3O)[C@H]3COC(=O)[C@H]23)OCO4)cc(OC)c1O [ETOPOSIDE] | 2.41 µM |
| Cc1ccsc1-c1cc(-c2ccco2)cc(-c2ccc(Cl)cc2)n1 | 20.7 µM |
| Clc1ccc(-c2cc(-c3ccoc3)cc(-c3ccccn3)n2)s1 | 20 µM |
| Clc1cccc(-c2cc(-c3ccoc3)cc(-c3ccc(Cl)s3)n2)c1 | 22.1 µM |
| Cc1ccccc1-c1cc(-c2ccoc2)cc(-c2ccc(Cl)s2)n1 | 12.3 µM |

These molecules were tested against DNA topoisomerase 2-alpha (Homo sapiens) (UniProt P11388) (assay: Inhibition of human DNA topoisomerase 2alpha-mediated relaxation of supercoiled pBR322 DNA at 20 uM after 30 mins by agarose gel electrophoresis). Conditions: not given.
Method in brief: as §2

| SMILES | inhibition |
| --- | --- |
| Cc1cccc(-c2cc(-c3ccoc3)cc(-c3ccc(Cl)s3)n2)c1 | 37.6% |
| COc1cc([C@@H]2c3cc4c(cc3[C@@H](O[C@@H]3O[C@@H]5CO[C@@H](C)O[C@H]5[C@H](O)[C@H]3O)[C@H]3COC(=O)[C@H]23)OCO4)cc(OC)c1O [ETOPOSIDE] | 28.9% |
| Cc1ccsc1-c1cc(-c2ccco2)cc(-c2ccc(Cl)cc2)n1 | 17.8% |
| Clc1ccc(-c2cc(-c3ccoc3)cc(-c3ccccn3)n2)s1 | 38.9% |
| Clc1cccc(-c2cc(-c3ccoc3)cc(-c3ccc(Cl)s3)n2)c1 | 50.6% |
| Cc1ccccc1-c1cc(-c2ccoc2)cc(-c2ccc(Cl)s2)n1 | 49.2% |

What follows are molecules tested on DU-145 (assay: Cytotoxicity against human DU145 cells after 4 days by ELISA reader assay). Conditions: DU-145, 96 h.
Assay type: functional, cell-based
Method in brief: as §1

| SMILES | IC50 |
| --- | --- |
| Cc1cccc(-c2cc(-c3ccoc3)cc(-c3ccc(Cl)s3)n2)c1 | 20.3 µM |
| COc1cc([C@@H]2c3cc4c(cc3[C@@H](O[C@@H]3O[C@@H]5CO[C@@H](C)O[C@H]5[C@H](O)[C@H]3O)[C@H]3COC(=O)[C@H]23)OCO4)cc(OC)c1O [ETOPOSIDE] | 1.3 µM |
| Cc1ccsc1-c1cc(-c2ccco2)cc(-c2ccc(Cl)cc2)n1 | 26.7 µM |
| Clc1ccc(-c2cc(-c3ccoc3)cc(-c3ccccn3)n2)s1 | 20.5 µM |
| Clc1cccc(-c2cc(-c3ccoc3)cc(-c3ccc(Cl)s3)n2)c1 | 23 µM |
| Cc1ccccc1-c1cc(-c2ccoc2)cc(-c2ccc(Cl)s2)n1 | 18.5 µM |
